Screening results as filed in PubChem BioAssay.
Only a selection was taken, and hits are over-represented in it overall.
UPR XBP1 act: adaptive UPR (XBP1) activation; CHO-XBP1 luciferase reporter, IRE1-XBP1 UPR activation, luminescence; percent of tunicamycin response, DMSO as zero; activation, % at 20 µM; 330,000 tested, 0.33% active; AID 463104;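 active = versus positive control, 20 µM dose yields 30% or more activation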
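Material: IRE1-XBP1 luciferase reporter CHO line / Quantity: one thousand reporter cells per well / Buffer or medium: F12 with 10% serum / Compound: 20 µM single concentration, DMSO 1% / Times: 6 h treatment, 37 °C / Detection: Steady-Glo luciferase glow luminescence, 10 min after reagent addition / Benchmarks: tunicamycin high, DMSO low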
CHOP inhibitor: blocks CHOP induction under ER stress. inhibition, % at 10 µM. AID 2732. 220,000 tested, 3.8% active. CHO-K1 CHOP-promoter luciferase, tunicamycin-induced, 15-18 h;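 active = compounds that reduced the stress-induced luciferase reporter signal by more than about 70% of percent inhibition, limit read from the data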
PvdQ inh: P. aeruginosa PvdQ acylase inhibition; inhibition, % at 10 µM; 340,000 tested, 0.063% active; purified PvdQ acylase, fluorescence plate reader; AID 488965; in the data active = inhibition above about 30%, passing the limit was not always enough
CHOP UPR activ: activators of apoptotic arm of unfolded protein response (CHOP) | CHO-CHOP luciferase reporter, UPR activation, luminescence; percent of tunicamycin response over DMSO baseline | activation, % at 10 µM | 330,000 tested, 0.34% active | AID 449763;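 active = at 10 µM dose, activation of 40% or more, normalized to positive control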
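System: CHO-CHOP luciferase reporter cell line | Buffer or medium: F12 medium containing 10% fetal bovine serum | Doses: One dose, 10 µM in 0.5% DMSO | Times: 6 h compound exposure at 37 °C after overnight seeding | Signal: Luciferase luminescence | Read-out: % activation vs tunicamycin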
CHOP confirm: confirmation of CHOP induction inhibitors; shares compounds with CHOP inhibitor; CHO-CHOP promoter luciferase reporter, tunicamycin-induced, luminescence; inhibition, % at 10 µM; 2,100 tested, 45% active;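 active = mean of three repeat readings of reporter signal inhibition above a set limit, cut at about 70% in these data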
Of the large screens only hits and unclear results are named; the others gave an inactive call (follow-up assays come after a bar, where shown).

Cc1nc(Nc2ccc(F)cc2)[nH]c(=O)c1CCC(C)C	CHOP inhibitor 104 | CHOP confirm 107
NC(=S)n1[nH]c(-c2ccc([N+](=O)[O-])cc2)c(N=Nc2ccc(O)cc2)c1=O	CHOP inhibitor 107 | CHOP confirm inactive
COc1cc(/C=C(/C#N)c2nc3ccccc3c(=O)[nH]2)ccc1O	CHOP inhibitor 101.9 | CHOP confirm 112.0
Cc1noc(C)c1S(=O)(=O)Nc1ccc2c(c1)C(=O)N([C@H](C)CO)C[C@H](C)[C@@H](CN(C)Cc1ccc(C(=O)O)cc1)O2	none (no result: CHOP inhibitor)
O=C(NCC1CCCO1)c1ccc2c(=O)n(Cc3cccc(Br)c3)c(=S)[nH]c2c1 (centres undefined)	CHOP inhibitor 107 | CHOP confirm inactive
Cc1ccc(C)c(S(=O)(=O)NCCC(=O)N2CCCC(C(N)=O)C2)c1 (centres undefined)	none (no result: CHOP inhibitor)
CCc1nnc(NC(=O)CSc2ccc(-c3nc4ccc(C)cc4[nH]3)cn2)s1	CHOP inhibitor 99.6 | CHOP confirm inactive
Cc1cc(Cl)ccc1OCC(=O)N[C@@H](Cc1ccccc1)c1nc2ccccc2[nH]1	CHOP inhibitor 108 | CHOP confirm 115
COc1cccc(-n2cc(C(=O)NCCCOC(C)C)c3ccccc3c2=O)c1	none (no result: CHOP inhibitor)
CCCc1cc(=O)[nH]c(SCCOc2ccc(Cl)cc2)n1	CHOP inhibitor 101 | CHOP confirm inactive
c1ccc(Nc2ccc3c4c(cccc24)CC3)cc1	CHOP inhibitor 99.9 | CHOP confirm inactive
O=C1c2ccccc2-c2nnc(-c3ccc(F)cc3)cc21	none
Cc1cc(C)n(CC(=O)NNC(=O)CCNC(=O)c2ccccc2Cl)n1	none (no result: CHOP inhibitor)
COc1ccc(/C=N/N(Cc2ccccc2)c2ccccc2)cc1O	CHOP inhibitor 104 | CHOP confirm inactive
Cc1ccc(NC(=O)CSc2ccc(-c3ccco3)nn2)cc1	CHOP inhibitor 74.4
CC(C)C(=O)Nc1ncc(Cc2cccc(Cl)c2)s1	none
O=C1c2ccccc2S(=O)(=O)c2cc(C(=O)N3CCN(c4ccc(Cl)cn4)CC3)ccc21	none (no result: CHOP inhibitor)
COc1cccc(NC(=O)Cn2c(=O)n(-c3ccccc3)c(=O)c3sccc32)c1	none
COc1ccc(S(=O)(=O)NCC2CCC(C(=O)O)CC2)cc1 (centres undefined)	none (no result: CHOP inhibitor)
CC(C)(C)n1nnnc1CN(Cc1ccc(F)cc1)Cc1ccco1	CHOP inhibitor 101 | CHOP confirm inactive
CCCCCCCCCCCCCCCC[n+]1ccccc1	none (no result: UPR XBP1 act, CHOP inhibitor, CHOP UPR activ)
Cc1c(Cl)c([N+](=O)[O-])nn1CCCC(=O)Nc1cccc(Cl)c1	none
O=c1oc(CCCO)cc2ccc(Br)cc12	none (no result: CHOP inhibitor)
Cc1ccc(C)c(OCC(=O)Nc2nc3ccc([N+](=O)[O-])cc3s2)c1C	CHOP inhibitor 79.5
Cc1nn(C(C)(C)C)c(C)c1/C=N/OC(=O)Nc1ccc(Cl)cc1	CHOP inhibitor 99 | CHOP confirm 117
CCOC(=O)C1=C(N)c2ccccc2CC1C(C)C (centres undefined)	CHOP inhibitor 100 | CHOP confirm inactive
Cc1oc(=O)c(NC(=O)c2ccc(Cl)cc2)cc1C(=O)c1ccccc1	CHOP inhibitor 106 | CHOP confirm inactive
COc1ccc(N2CCN(c3ncnc4c3cnn4-c3ccc(C)cc3C)CC2)cc1	CHOP inhibitor 74.4
COc1ccc(-c2nnc(SCC(=O)Nc3ccccc3OC)o2)cc1	none
O=C1NN(c2cccc(Br)c2)C(=O)/C1=C\c1ccccc1	none (no result: CHOP inhibitor)
O=C(CSc1ccccc1F)NNC(=O)c1cncc(Br)c1	none (no result: CHOP inhibitor)
CC1CCCCC1NC(=O)CN1C(=O)NC(C)(c2cccc(Br)c2)C1=O (centres undefined)	none (no result: CHOP inhibitor)
CCCCCCCc1ccc(-c2ccc(O)cc2)nc1	CHOP inhibitor 96
CCOC(=O)c1ccc(NC(=O)CSc2nnc(CCc3ccc(C)o3)n2-c2ccccc2)cc1	CHOP inhibitor 103.1 | CHOP confirm inactive
CN(C(=O)c1c(Br)cnn1C)C12CC3CC(CC(C3)C1)C2	none (no result: UPR XBP1 act, PvdQ inh, CHOP UPR activ)
Cc1c(C#N)c(NC(=O)c2cccc(Cl)c2)n(Cc2ccccc2)c1C	none
Cc1oc(C)c2c(=O)ccc3c(c12)OC(N)=C(C#N)C3c1ccccc1 (centres undefined)	none
CCOC(=O)c1c(-c2ccc(C)cc2)csc1NC(=O)C1CCCO1 (centres undefined)	none
Cc1ccc(-c2cc3c(nn2)-c2ccccc2C3=O)cc1	CHOP inhibitor 101 | CHOP confirm 108
CCc1ccc2[nH]c(=O)c(CN(CCCN3CCOCC3)C(=O)Nc3ccc(F)cc3)cc2c1	CHOP inhibitor 71
COc1cc(CNC(=O)c2ccccc2NC(=O)C2=C(C)OCCS2)cc(OC)c1OC	none (no result: CHOP inhibitor)
CCOC(=O)C1=C(N)Oc2ccc3ccccc3c2C1c1ccc(O)cc1 (centres undefined)	none (no result: CHOP inhibitor)
NC1=NC[C@H](CC2CCCCC2)N1CCc1cc(C(F)(F)F)cc(C(F)(F)F)c1	CHOP inhibitor 94
CCOC(=O)c1csc(NC(=O)Nc2cccc(Cl)c2)n1	CHOP inhibitor 98 | CHOP confirm inactive
CCOC(=O)C(C)Oc1cccc2c(=O)n(CC(=O)Nc3ccc(OCC)cc3)ccc12 (centres undefined)	CHOP inhibitor 105.8 | CHOP confirm inactive
CC1CCc2c(C(=O)Nc3cccc(-c4nn[nH]n4)c3)csc2C1 (centres undefined)	none (no result: CHOP inhibitor)
C[C@@H](C(=O)N[C@H](C(=O)O)c1ccccc1)n1nnc2ccccc2c1=O	none
COc1ccc(-c2ccc(/C=C3/C(=N)N4C=CSC4=NC3=O)o2)c([N+](=O)[O-])c1	CHOP inhibitor 82 (no result: UPR XBP1 act, CHOP UPR activ)
CS(=O)(=O)N(CC(=O)N1CCN(C(c2ccccc2)c2ccccc2)CC1)C1CCCCC1	CHOP inhibitor 79
Nc1cc(=O)[nH]c2ncnn12	none (no result: UPR XBP1 act, CHOP inhibitor, CHOP UPR activ)
CCCCC(C(=O)O)C(C)CC(=O)NNC(=O)c1ccco1 (centres undefined)	none
COc1ccc2c(c1)c1nc3ccccc3nc1n2CCn1c(=O)oc2ccccc21	CHOP inhibitor 95.2
O=C(CSc1ccc(Cl)cc1)Nc1cccc(-c2nc3ccccc3[nH]2)c1	CHOP inhibitor 98.6 | CHOP confirm inactive
CCCCCCCCCCCCCCCC[n+]1cccc(C(=O)N(CC)CC)c1	CHOP inhibitor 108 | CHOP confirm 115
Cc1nn(-c2ccc(F)cc2)c2nc(N)c(C#N)c(-c3cccs3)c12	CHOP inhibitor 99.7 | CHOP confirm inactive
Cc1ccc(-c2cn3cccnc3n2)cc1NC(=O)c1ccc(Br)o1	none
CC(NC(=O)CNC(=O)c1sc2ccccc2c1Cl)c1ccc(S(N)(=O)=O)cc1 (centres undefined)	none (no result: CHOP inhibitor)
C=C(C)COc1ccc(-c2[nH]ncc2Oc2ccccc2OC)c(O)c1	none
COc1cc(/C=c2\s/c(=C(/C#N)C(=O)N3CCCC3)n(-c3ccccc3)c2=O)ccc1O	CHOP inhibitor 95
O=C(COC(=O)/C=C/c1cccc(Br)c1)NCCC1=CCCCC1	CHOP inhibitor 96.2 | CHOP confirm inactive
Cc1nnc(SC(C)C(=O)Nc2ccc(S(=O)(=O)N3CCCCC3)cc2)s1 (centres undefined)	CHOP inhibitor 100 | CHOP confirm inactive
CCOC(=O)c1c(CN2CCN(C)CC2)oc2ccc(OC)cc12	none
